TRPC6 act: mouse TRPC6 channel activation | Q61143 | HEK293-TRPC6 membrane potential dye fluorescence; active compounds read high | B-score at 10 µM | 310,000 tested, 0.13% active | AID 2550;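 active means B-score of the integrated fluorescence ratio above library mean plus 3 SD, and starting fluorescence ratio within library mean plus 5 SD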;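 further: higher score means more depolarization so channel activation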
TRPC4 PAM: allosterically enhances the mouse TRPC4 cation channel; HEK293 TRPC4beta/mu-opioid, DAMGO EC20, Fluo-4 Ca2+ flux; active compounds read high; 310,000 tested, 0.42% active; B-score at 10 µM; Q9QUQ5;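 active means B-score of calcium response area above 5 SD of library B-scores, with initial fluorescence ratio within 5 SD of library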;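 further: B-score of integrated fluorescence ratio over time as area under calcium response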
Target sequence (Q9QUQ5 whole entry, looked up): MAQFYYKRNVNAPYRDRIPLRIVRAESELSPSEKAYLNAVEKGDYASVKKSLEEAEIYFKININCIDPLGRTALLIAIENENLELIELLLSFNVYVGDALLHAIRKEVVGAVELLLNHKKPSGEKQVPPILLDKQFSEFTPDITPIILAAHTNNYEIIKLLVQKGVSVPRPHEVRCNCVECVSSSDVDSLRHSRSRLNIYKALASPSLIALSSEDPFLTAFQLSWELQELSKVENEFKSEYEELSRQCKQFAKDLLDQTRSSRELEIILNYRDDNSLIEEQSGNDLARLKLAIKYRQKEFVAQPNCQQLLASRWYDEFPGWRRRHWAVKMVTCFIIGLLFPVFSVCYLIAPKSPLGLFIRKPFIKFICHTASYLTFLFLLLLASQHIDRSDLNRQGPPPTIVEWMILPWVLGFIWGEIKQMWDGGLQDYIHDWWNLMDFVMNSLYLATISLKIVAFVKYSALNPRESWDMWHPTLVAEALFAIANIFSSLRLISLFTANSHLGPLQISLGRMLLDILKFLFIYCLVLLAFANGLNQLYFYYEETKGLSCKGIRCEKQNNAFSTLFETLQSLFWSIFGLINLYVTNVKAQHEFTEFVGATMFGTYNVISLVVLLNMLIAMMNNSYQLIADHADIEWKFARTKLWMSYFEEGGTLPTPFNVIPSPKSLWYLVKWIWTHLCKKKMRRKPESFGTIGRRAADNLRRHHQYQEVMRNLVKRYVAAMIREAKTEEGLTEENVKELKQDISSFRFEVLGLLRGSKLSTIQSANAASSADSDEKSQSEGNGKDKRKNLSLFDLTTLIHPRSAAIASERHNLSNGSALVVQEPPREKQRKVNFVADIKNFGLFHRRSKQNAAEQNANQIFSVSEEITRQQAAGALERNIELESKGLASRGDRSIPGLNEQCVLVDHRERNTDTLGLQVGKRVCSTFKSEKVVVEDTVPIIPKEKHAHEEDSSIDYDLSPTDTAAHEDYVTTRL
DSG3 Ab inh: inhibitors of pemphigus antibody binding to human desmoglein-3; DSG3-coupled beads, scFv-anti-DSG3-GFP binding, flow cytometry; active compounds read low; binding (percent of control), % at 10 µM; 310,000 tested, 0.48% active; AID 588358;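 active means binding more than 3 SD below its plate's average and above zero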;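 further: hits lower antibody fragment binding to DSG3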
TRPC6 inhibitor: mouse TRPC6 channel inhibition | Q61143 | HEK293-TRPC6, membrane potential dye, ACh-evoked depolarization; active compounds read low | B-score at 10 µM | 310,000 tested, 1.1% active | AID 2553;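 active means B-score under library mean minus 3 SD, initial fluorescence not abnormally high, positive integrated signal ratio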;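 further: B-score derived from integrated fluorescence ratio over the kinetic read; more negative B-score means stronger inhibition of depolarization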
TRPC4 agonist: activators of mouse TRPC4 channel; Q9QUQ5; HEK293 TRPC4beta/mu-opioid, Fluo4 calcium fluorescence; active compounds read high; B-score at 10 µM; 310,000 tested, 0.49% active;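 active means B-score above 5 SD of library B-scores, and initial fluorescence ratio not above library mean plus 5 SD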;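 further: positive B-score marks a calcium rise read as TRPC4 activation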
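Incubation: 45 min room-temperature Fluo4 loading, 110 s read / System: HEK293 cells stably co-expressing mouse TRPC4beta and mu-opioid receptor / Signal: Fluo4 fluorescence, kinetic / Control set: buffer (low) and maximal DAMGO (high) / Measure: integrated baseline-normalised fluorescence ratio, converted to per-well B score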
TRPC4 block: TRPC4 (mouse) channel inhibition | B-score at 10 µM | 300,000 tested, 0.39% active | HEK293 TRPC4beta/mu-opioid, DAMGO-evoked Fluo4 calcium flux; active compounds read low | Q9QUQ5;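 active means B-score over 3 SD under the library average, no early fluorescence shift, positive overall ratio signal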
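test system = HEK293 cells with stable TRPC4beta plus mu-opioid receptor expression | detection = Fluo4 Ca2+ flux fluorescence | read-out = integrated fluorescence ratio relative to baseline, converted to per-well B score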
TRPC4 sel inh 2: second check of whether TRPC6 inhibitors also affect mouse TRPC4. shares compounds with TRPC6 inhibitor. HEK293 TRPC4/MOR, membrane potential dye fluorescence; channel activated by saturating DAMGO dose. 920 tested, 42% active. AID 2776. inhibition, % at 10 µM;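 active means compounds whose fluorescence signal differed from control wells by over 3 SD, either direction, in both duplicate plates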
TRPC4 spec: mouse TRPC4 off-target activity of TRPC6 inhibitors; shares compounds with TRPC6 inhibitor; HEK293 TRPC4/mu-opioid, membrane potential fluorescence; activity change, negative = inhibition, % at 10 µM; 920 tested, 61% active;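 active means rise or fall in signal beyond 3 SD of buffer-only wells in both replicate plates, either sign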;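 further: integrated kinetic ratio of fluorescence range over baseline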
HEK293 MPD ctr 2-1: second counter-screen for TRPC6 inhibitors: parental HEK293 cells; parental HEK293 membrane potential dye fluorescence; maximal acetylcholine challenge after compound addition; signal change vs control, % at 10 µM; shares compounds with TRPC6 inhibitor; 920 tested, 31% active;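 active means membrane potential signal moving either way by over 3 SD of the maximum-effect control, in both duplicate plates, meaning non-specific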
HEK293 MPD ctr-1: counter-screen for TRPC6 inhibitors: effect in parental HEK293 cells | 920 tested, 60% active | parental HEK293 membrane potential dye fluorescence | shares compounds with TRPC6 inhibitor | membrane potential signal change, % at 10 µM;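 active means membrane potential signal shifting up or down by more than 3 SD of buffer-only wells, on both duplicate plates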
HEK293 MPD ctr-2: parental HEK293 nonspecific activity of TRPC6 modulators; membrane potential dye fluorescence; membrane potential signal change, % at 10 µM; 2,400 tested, 51% active; AID 488924; shares compounds with TRPC6 inhibitor;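 active means membrane potential signal moves up or down beyond 5 SD from buffer-only wells, on both duplicate plates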
HEK293 MPD ctr 2-2: second check of TRPC6 modulator effects in parental HEK293 cells; shares compounds with TRPC6 inhibitor; membrane potential dye fluorescence; after compound, maximal acetylcholine stimulation; inhibition, % at 10 µM; 2,400 tested, 14% active; AID 488926;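 active means membrane potential signal drops by more than 5 SD from the mean control signal, in both duplicate plates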;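 further: plate controls were acetylcholine ECmax control wells for no effect and buffer only wells for full effect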
TRPC4 ctr mod: selectivity of TRPC6 modulators against mouse TRPC4; percent change from control (negative = decrease, positive = increase), % at 10 µM; 2,400 tested, 69% active; HEK293 TRPC4/mu-opioid, membrane potential fluorescence; shares compounds with TRPC6 inhibitor;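 active means membrane potential signal moved up or down beyond 5 SD of buffer control wells, in both duplicate plates, actives on both sides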;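 further: plate controls were assay buffer wells for no effect and DAMGO maximal-effect wells for full effect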
TRPC4/MOR inh 2: mouse TRPC4 off-target activity of TRPC6 modulators, second screen. shares compounds with TRPC6 inhibitor. HEK293 TRPC4/mu-opioid, membrane potential dye fluorescence; stimulated with maximal-effect DAMGO. inhibition, % at 10 µM. 2,400 tested, 55% active. AID 488928;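 active means drop in membrane potential signal beyond 5 SD of the control wells in both duplicate plates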;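 further: TRPC4 counter screen for TRPC6 hits run under conditions tuned for TRPC6 not TRPC4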
TRPC6 inh conf: confirmation of mouse TRPC6 inhibitors; shares compounds with TRPC6 inhibitor; HEK293-TRPC6, membrane potential dye, ACh-evoked depolarization; inhibition, % at 10 µM; 3,300 tested, 43% active;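 active means fluorescence ratio falls more than 5 SD below the full-stimulation control mean, in both duplicate runs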;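 further: integrated fluorescence ratio of peak minus minimum over baseline after agonist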
TRPC6 act conf: confirmation of mouse TRPC6 activators | shares compounds with TRPC6 inhibitor | HEK293-TRPC6 membrane potential dye fluorescence, FDSS | activation, % at 10 µM | 2,800 tested, 11% active;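 active means ratio signal rise beyond 5 SD above unstimulated control wells' mean, seen in both duplicate runs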;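 further: plate controls were buffer EC0 wells for no effect and acetylcholine ECmax response for full effect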
* hit, by the source's call; i = inactive; ? = inconclusive; nt = no result shown; + = active, no number. Shown are actives, neighbours in structure and some others; about 2.5% of the full set was active somewhere.

SMILES | TRPC6 act | TRPC4 PAM | DSG3 Ab inh | TRPC6 inhibitor | TRPC4 agonist | TRPC4 block | HEK293 MPD ctr-2 | HEK293 MPD ctr 2-2 | TRPC4 ctr mod | TRPC4/MOR inh 2 | TRPC6 inh conf | TRPC6 act conf | others
O=C(NC1CC1)C1CCN(C2CCN(C(=O)CSc3ccccc3)CC2)CC1 | i | i | 105 | i | i | i | nt | nt | nt | nt | nt | nt
CC1CN(C2=Nc3cccc4cccc2c34)CC(C)O1 (configuration not stated) | i | i | 102 | -7.3* | i | i | -152%* | i | -72%* | 46%* | 58%* | i
O=C1c2cccc3c(Nc4ccccc4Cl)c([N+](=O)[O-])cc(c23)C(=O)N1CCO | i | i | 105 | -10* | i | i | -100%* | i | -26%* | 81%* | 47%* | i
O=C(COc1ccc(Cl)cc1Cl)Nc1ccc(CN2CCOCC2)cc1 | i | i | 104 | i | i | i | nt | nt | nt | nt | nt | nt
COC(=O)c1ccc(Cl)cc1N(Cc1c(F)cccc1Cl)S(C)(=O)=O | i | i | 112 | -5.3* | 65* | i | 303%* | 113%* | 44%* | 38%* | i | nt
O=C(Nc1ccc(F)cc1)C1CC(=O)n2cnnc2N1 (configuration not stated) | i | i | 99 | i | i | i | nt | nt | nt | nt | nt | nt
Cc1ccc(S(=O)(=O)N(C)C)cc1NC(=O)C(C)OC(=O)c1ccc2c(=O)n3c(nc2c1)CCC3 (configuration not stated) | nt | nt | 89 | nt | nt | nt | nt | nt | nt | nt | nt | nt
CCCCc1nc2c(C)c(N)cnc2n1Cc1cccc([N+](=O)[O-])c1 | i | i | 95 | i | i | i | nt | nt | nt | nt | nt | nt
O=C(N/N=C1/CCSC1)c1cc(Br)ccc1O | i | i | 98 | i | i | i | nt | nt | nt | nt | nt | nt
Cc1ccc(-n2c(-c3ccccc3)c[n+]3c2CCC3)cc1 | i | i | 100 | i | i | i | nt | nt | nt | nt | nt | nt
COc1ccc(NC(=O)CCCCCN2C(=O)[C@@H]3Cc4ccccc4CN3C2=O)cc1Cl | i | i | 100 | -7.4* | i | i | i | i | i | i | i | i
COC(CNC(=O)c1ccc2c(c1)ncn2-c1ccc(F)cc1F)OC | i | i | 93 | -5* | i | i | i | i | 40%* | 72%* | i | nt
C[n+]1ccc(/C=C/c2ccc(Br)cc2)cc1 | i | i | 100 | -5.2* | i | i | -78%* | i | i | 36%* | i | i
CCCCCCc1ccc(N2C[C@H](Cc3ccccc3)[C@@H](CC(=O)NCc3ccc(OC)cc3)C2=O)cc1 | i | i | 93 | i | i | i | nt | nt | nt | nt | nt | nt
O=C(c1ccccc1)N1CCN(Cc2ccccc2C(F)(F)F)CC1 | 12* | i | 95 | i | i | i | i | i | 18%* | i | nt | 134%*
O=C(CN1C(=O)NC2(CCCCCC2)C1=O)c1ccc(OC(F)F)cc1OC(F)F | i | i | 105 | i | i | i | nt | nt | nt | nt | nt | nt
COC(=O)c1ccc(CN(C)S(=O)(=O)c2cccs2)cc1 | i | i | 94 | i | i | i | nt | nt | nt | nt | nt | nt
O=C(C1CCCN(Cc2ccccc2F)C1)N1CCCCC1 (configuration not stated) | i | i | 99 | i | i | i | nt | nt | nt | nt | nt | nt
O=C(Nc1ccc(Oc2ccc(C(=O)O)c(C(=O)O)c2)cc1)c1cccs1 | i | i | 101 | i | i | i | nt | nt | nt | nt | nt | nt
CN1CCC(=C2c3ccccc3C=Cc3ccccc32)CC1 | i | i | 115 | -5.5* | i | i | 150%* | 76%* | 23%* | 54%* | 75%* | nt
COCCOC(=O)C(C#N)c1nc2ccccc2nc1N1CCN(Cc2ccccc2)CC1 (configuration not stated) | i | i | 102 | -6.2* | i | i | i | i | i | 36%* | i | i
COC(=O)NCC(c1cccnc1)N1CCN(c2ccccc2F)CC1 (configuration not stated) | i | i | 99 | i | i | i | nt | nt | nt | nt | nt | nt
CCOC(=O)c1ccc(NC(=O)NCc2ccncc2)cc1 | i | i | 84 | -5.5* | i | i | i | i | i | i | i | nt
COc1cccc(CN2CCC(n3nccc3NC(=O)CCOc3ccccc3)CC2)c1O | i | i | ? | -10* | i | i | nt | nt | nt | nt | i | i | TRPC4 sel inh 2=i;TRPC4 spec=1.8%*;HEK293 MPD ctr 2-1=i;HEK293 MPD ctr-1=0.8%*
N#C/C(=C\c1ccc(O)c(Br)c1)C(=O)N1CCCCC1 | i | i | 116 | i | i | i | nt | nt | nt | nt | nt | nt
O=C(c1sc2ccccc2c1Cl)N(Cc1ccccc1Cl)C1CCS(=O)(=O)C1 (configuration not stated) | i | i | 105 | i | i | i | nt | nt | nt | nt | nt | nt
CCN(CC)CCCOC(=O)C(c1ccccc1)c1ccccc1 | i | i | 98 | -7.2* | i | i | nt | nt | nt | nt | 61%* | nt | TRPC4 sel inh 2=i;TRPC4 spec=9.6%*;HEK293 MPD ctr 2-1=i;HEK293 MPD ctr-1=12%*
Cc1ccc(C)c2nc3sc(C(=O)N4CCCc5ccccc54)c(N)c3cc12 | i | i | 113 | i | i | i | nt | nt | nt | nt | nt | nt

Screens as filed in PubChem BioAssay.
